Consider five molecules from paper PMC5844832 (Bioorganic & medicinal chemistry, 2017).

*: point of attachment. FITC = O=C1OC2(c3ccc(O)cc3Oc3cc(O)ccc32)c2ccc(NC(=S)*)cc21; βAla = NCCC(=O)O

In one experiment the target is T1, HOIP-UBA (Homo sapiens, UniProt Q96EP0).
T1 sequence (Q96EP0 480-636): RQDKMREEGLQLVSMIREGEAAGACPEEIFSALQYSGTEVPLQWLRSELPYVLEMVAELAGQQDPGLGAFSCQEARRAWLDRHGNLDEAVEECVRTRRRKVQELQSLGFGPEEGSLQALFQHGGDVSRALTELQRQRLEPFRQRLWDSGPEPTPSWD
Kind of experiment: Native gel shift assay. Type of experiment: binding. The conditions noted are these: 2.5 μM FITC peptide, 50 μg/mL protein, 1 h 37 °C, hrCNE. On the technique in general: Mobility shift assays separate free from complexed probe on a gel.

The target in a further experiment is T2, Petit-LUBAC (Homo sapiens, UniProt Q96EP0+Q9BYM8).
T2 sequence (Q96EP0 474-1072): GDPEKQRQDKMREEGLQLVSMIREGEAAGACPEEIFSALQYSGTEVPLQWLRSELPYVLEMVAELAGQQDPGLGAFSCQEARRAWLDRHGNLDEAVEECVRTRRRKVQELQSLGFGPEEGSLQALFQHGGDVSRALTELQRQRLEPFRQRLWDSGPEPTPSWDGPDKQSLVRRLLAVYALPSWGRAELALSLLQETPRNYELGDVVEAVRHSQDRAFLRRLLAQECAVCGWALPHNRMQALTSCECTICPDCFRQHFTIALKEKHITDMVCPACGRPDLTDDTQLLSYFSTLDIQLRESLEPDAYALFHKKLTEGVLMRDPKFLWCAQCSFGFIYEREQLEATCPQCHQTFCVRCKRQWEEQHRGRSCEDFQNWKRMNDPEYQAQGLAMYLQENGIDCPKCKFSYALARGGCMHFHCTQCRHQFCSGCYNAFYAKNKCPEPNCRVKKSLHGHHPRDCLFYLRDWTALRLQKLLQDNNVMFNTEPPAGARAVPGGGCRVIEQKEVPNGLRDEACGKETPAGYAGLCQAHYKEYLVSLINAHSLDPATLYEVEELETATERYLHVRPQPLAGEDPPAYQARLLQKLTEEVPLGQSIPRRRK
T2 sequence (Q9BYM8 1-191): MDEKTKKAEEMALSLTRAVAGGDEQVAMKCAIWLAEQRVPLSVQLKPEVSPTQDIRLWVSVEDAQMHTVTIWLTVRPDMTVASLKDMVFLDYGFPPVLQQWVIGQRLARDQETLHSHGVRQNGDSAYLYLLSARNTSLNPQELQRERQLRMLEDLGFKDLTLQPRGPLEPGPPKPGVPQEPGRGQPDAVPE
Kind of experiment: Native gel shift assay. Type of experiment: binding. To be noted: 2.5 μM FITC peptide, 50 μg/mL protein, 1 h 37 °C, hrCNE. In short, it runs like this: (§1)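 Recombinant protein, expressed in Rosetta (DE3) E. coli, was mixed at 50 μg/mL with 2.5 μM FITC-peptide in 1X ubiquitylation buffer, with or without 20 μM unlabelled peptide competitor. Mixtures were incubated 1 h at 37 °C and resolved on 5% acrylamide native gels (bis-Tris, pH 7.0; Tricine/imidazole/deoxycholate cathode buffer) at […] for 4–5 h at 4 °C. Fluorescent bands were imaged, with protein-only lanes as controls.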

Another experiment addresses T3, HOIL-UBL (Homo sapiens, UniProt Q9BYM8).
T3 sequence (Q9BYM8 37-128): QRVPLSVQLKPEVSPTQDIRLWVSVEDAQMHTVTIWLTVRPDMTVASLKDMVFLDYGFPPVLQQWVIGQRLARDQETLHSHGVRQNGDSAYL
Kind of experiment: Native gel shift assay. To be noted: 2.5 μM FITC peptide, 50 μg/mL protein, 1 h 37 °C, hrCNE. Type of experiment: binding. The method in brief: as §1

Experiment [1] concerns the target T4, Petit-LUBAC (truncated sub-complex of LUBAC: HOIL-1L 1-191 and HOIP 474-1072) (human, UniProt Q9BYM8-1 1-191; Q96EP0 474-1072).
T4 sequence (looked up) 1: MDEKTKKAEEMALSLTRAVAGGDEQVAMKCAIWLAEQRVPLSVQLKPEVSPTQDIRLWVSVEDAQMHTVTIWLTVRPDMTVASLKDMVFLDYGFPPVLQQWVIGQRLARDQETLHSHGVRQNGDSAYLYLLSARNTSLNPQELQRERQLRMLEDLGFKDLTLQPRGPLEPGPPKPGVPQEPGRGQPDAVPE
T4 sequence (looked up) 2: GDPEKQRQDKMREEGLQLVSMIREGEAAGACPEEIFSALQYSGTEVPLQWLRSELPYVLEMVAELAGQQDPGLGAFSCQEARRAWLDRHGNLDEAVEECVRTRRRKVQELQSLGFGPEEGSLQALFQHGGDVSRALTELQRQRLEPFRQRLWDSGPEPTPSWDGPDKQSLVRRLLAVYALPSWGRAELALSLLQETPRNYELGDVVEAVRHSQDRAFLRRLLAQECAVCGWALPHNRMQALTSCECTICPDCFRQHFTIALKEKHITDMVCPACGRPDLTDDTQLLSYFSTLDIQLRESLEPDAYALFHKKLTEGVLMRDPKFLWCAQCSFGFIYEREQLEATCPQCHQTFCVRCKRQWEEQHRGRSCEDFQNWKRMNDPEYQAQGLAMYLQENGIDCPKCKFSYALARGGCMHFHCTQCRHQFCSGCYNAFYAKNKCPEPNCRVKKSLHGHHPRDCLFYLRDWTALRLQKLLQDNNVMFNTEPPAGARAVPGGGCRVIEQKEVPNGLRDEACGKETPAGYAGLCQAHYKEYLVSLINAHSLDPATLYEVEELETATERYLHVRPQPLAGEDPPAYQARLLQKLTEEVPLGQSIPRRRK
Kind of experiment: native gel or EMSA.

For the next experiment, the target named is T5, GST-HOIP-UBA (human, UniProt Q96EP0 480-636).
T5 sequence: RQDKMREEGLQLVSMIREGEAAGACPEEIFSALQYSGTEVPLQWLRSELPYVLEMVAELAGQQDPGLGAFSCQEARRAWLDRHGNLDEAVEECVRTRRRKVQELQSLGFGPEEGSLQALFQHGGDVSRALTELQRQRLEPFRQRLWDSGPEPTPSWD
Kind of experiment: SPR. For orientation: SPR reads the build-up and loss of mass on a sensor chip optically.

Experiment [2] has as its target T6, HOIP residues 474-1072 (the HOIP chain of Petit-LUBAC) (human, UniProt Q96EP0 474-1072).
T6 sequence (looked up): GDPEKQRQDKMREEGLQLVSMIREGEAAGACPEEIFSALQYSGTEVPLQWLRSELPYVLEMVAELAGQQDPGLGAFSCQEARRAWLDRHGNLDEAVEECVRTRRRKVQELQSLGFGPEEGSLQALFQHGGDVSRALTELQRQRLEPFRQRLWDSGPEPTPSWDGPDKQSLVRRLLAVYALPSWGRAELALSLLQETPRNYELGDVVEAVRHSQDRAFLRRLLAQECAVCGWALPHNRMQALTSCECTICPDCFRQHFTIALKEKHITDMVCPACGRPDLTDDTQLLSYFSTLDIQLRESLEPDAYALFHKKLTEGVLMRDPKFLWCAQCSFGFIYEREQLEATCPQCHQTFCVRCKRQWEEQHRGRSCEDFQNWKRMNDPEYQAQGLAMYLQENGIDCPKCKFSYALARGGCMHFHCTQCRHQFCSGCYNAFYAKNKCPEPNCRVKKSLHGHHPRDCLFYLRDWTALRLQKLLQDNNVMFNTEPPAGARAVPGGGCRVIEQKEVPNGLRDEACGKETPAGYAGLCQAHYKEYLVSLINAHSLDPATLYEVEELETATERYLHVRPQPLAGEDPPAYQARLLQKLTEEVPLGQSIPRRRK
Kind of experiment: native gel or EMSA.

Another experiment deals with T7, His6-HOIL-UBL (human, UniProt Q9BYM8-1 37-137).
T7 sequence: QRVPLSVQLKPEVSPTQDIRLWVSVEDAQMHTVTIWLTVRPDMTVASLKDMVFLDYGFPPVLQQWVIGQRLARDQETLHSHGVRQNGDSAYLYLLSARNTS
Description: SPR.

Take “1: unstapled peptide based on 22-amino acid region of HOIP-UBA (residues 606-627) ({Ac-βAla}-SRALTELQRQRLEPFRQRLWDS-NH2) [Compound 1]”: the “Gel shift of FITC-labelled peptide with HOIP-UBA” value in the experiment with HOIP-UBA is recorded as “a shift similar to the one observed with Petit-LUBAC was observed”. Besides, the “Gel shift of FITC-labelled peptide with Petit-LUBAC” value with Petit-LUBAC is “higher shifted molecular weight”. For the same molecule, the “Gel shift of FITC-labelled peptide with HOIL-UBL” value in the experiment with HOIL-UBL was “no shift was observed”.

B1: FITC labeled HOIP WT (1) peptide (peptide, UniProt Q96EP0 606-627, looked up)
peptide: {FITC-βAla}-SRALTELQRQRLEPFRQRLWDS-NH2
Consider B1, for which the binding result in experiment [1] is listed as “binds”.

B2: N-P2G (6), N-stapled P2G HOIP peptide (peptide)
chain: SRALTELQRQRLEGFRQRLWDS
modifications: N-terminal β-alanine; N-terminal acetyl; hydrocarbon staple between two cross-linking amino acids in the N-terminal (α8) helix
Broadly, the Kd is a measure of binding affinity in units of concentration. A higher Kd goes with lower affinity. Turning to B2, in the experiment with GST-HOIP-UBA, the Kd was 4.28 µM.

B3: HOIL-1L residues 1-191 (the HOIL chain of Petit-LUBAC) (domain or fragment, human, UniProt Q9BYM8-1 1-191, looked up)
chain: MDEKTKKAEEMALSLTRAVAGGDEQVAMKCAIWLAEQRVPLSVQLKPEVSPTQDIRLWVSVEDAQMHTVTIWLTVRPDMTVASLKDMVFLDYGFPPVLQQWVIGQRLARDQETLHSHGVRQNGDSAYLYLLSARNTSLNPQELQRERQLRMLEDLGFKDLTLQPRGPLEPGPPKPGVPQEPGRGQPDAVPE
Turning to B3, the binding result in experiment [2] is “binds”.

B4: P2G WT (5), unstapled HOIP peptide with proline-to-glycine substitution (peptide, UniProt Q96EP0 606-627, looked up)
peptide: {Ac-βAla}-SRALTELQRQRLEGFRQRLWDS-NH2
B4: the Kd was 81.4 µM with GST-HOIP-UBA and 97.3 µM in the experiment with His6-HOIL-UBL.
